The values that follow come from ChEMBL document CHEMBL1949637, “Anticancer effects of the metabolic products of the resveratrol analogue, DMU-212: structural requirements for potency” (Eur J Med Chem, 2011).

The source made the active and inactive calls. The calls are words filed in the database; no cut-off is given here.

Common to all, as to format: functional, cell-based
Experiment [1] concerns MCF7. In words: Induction of apoptosis in human MCF7 cells assessed as nuclear fragmentation at 10 uM after 24 hrs using DAPI staining by immunofluorescence method. The gist of the method: (§1)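 MCF-7 cells grown on coverslips (8 × 10⁴ cells/well) and treated 24 h at 10 or 30 μM. Fixed, permeabilised and processed as for β-tubulin immunostaining. DAPI working solution applied at 1:100 for 5 min. Fragmented nuclei scored by fluorescence microscopy.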

Experiment [2] deals with MCF7. The experiment is described as follows: Antimitotic activity in human MCF7 cells assessed as decrease in localization of beta-tubulin expression around cell nucleus at 30 uM after 48 hrs by immunofluorescence staining. The gist of the method: (§2)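 MCF-7 cells seeded on coverslips in 24-well plates, 8 × 10⁴ cells/well, exposed to 10 or 30 μM for 24 or 48 h. Fixed, permeabilised, then stained 1 h at room temperature with anti-β-tubulin (1:200 in PBS/1% FBS). Secondary was AlexaFluor-conjugated anti-mouse IgG (1:500), 1 h in the dark. Read by fluorescence microscopy.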

Experiment [3] deals with MCF7. The experiment is described as follows: Antimitotic activity in human MCF7 cells assessed as decrease in localization of beta-tubulin expression around cell nucleus at 30 uM after 24 hrs by immunofluorescence staining. The method, boiled down: as §2
Experiment [4] relates to MCF7. The experiment is described as follows: Cell cycle arrest in human MCF7 cells assessed as accumulation at S phase at 10 uM after 24 hrs using propidium iodide staining by flow cytometry. The method, boiled down: (§3)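 Cells cultured in T75 flasks, serum-starved 24 h, then exposed to 10 μM for 24 h. Trypsinised, washed in PBS and fixed in 70% ethanol for at least 2 h. Stained with propidium iodide 50 μg/mL containing RNase A 100 μg/mL. DNA content read by flow cytometry on at least 10,000 events. Percentage of cells in each phase recorded.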

In experiment [5] the test system is HepG2. The experiment is described as follows: Cell cycle arrest in human HepG2 cells assessed as accumulation at S phase at 10 uM after 24 hrs using propidium iodide staining by flow cytometry. The gist of the method: as §3
In general terms: In flow cytometry, cells or beads pass a laser one at a time.

Experiment [6] concerns MCF7. In words: Cell cycle arrest in human MCF7 cells assessed as accumulation at G2/M phase at 10 uM after 24 hrs using propidium iodide staining by flow cytometry. The gist of the method:
as §3

For experiment [7], the system named is HeLa. In words: Cytotoxicity against human HeLa cells after 96 hrs by MTT assay. The gist of the method: (§4)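 Cells plated in 96-well plates and allowed 24 h growth. Medium was replaced with serial dilutions, 0.079–20 μM, for 96 h. Viability read spectrophotometrically by MTT reduction. IC₅₀ values taken from at least 3 experiments. MCF-7 cells were kept in RPMI-1640 and HepG2/HeLa in DMEM, each with 10% heat-inactivated FCS.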
A general note: Tetrazolium dyes change colour on reduction, which living cells bring about.

In experiment [8] the test system is HepG2. In words: Cell cycle arrest in human HepG2 cells assessed as accumulation at G2/M phase at 10 uM after 24 hrs using propidium iodide staining by flow cytometry. The gist of the method: as §3
The test system of experiment [9] is HepG2. In words: Upregulation of p53 protein expression in human HepG2 cells after 24 hrs by Western blot analysis. The method, boiled down: (§5)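 MCF-7 or HepG2 cells seeded at 3 × 10⁵ cells/mL in 6-well plates and treated 24 h at 37 °C with 0, 30, 40 or 50 μM. Lysed in buffer with protease inhibitors and 1 mM DTT, then sonicated. Lysates run on SDS-PAGE (10% resolving gel), wet-blotted to PVDF and probed overnight at 4 °C. Antibodies were anti-β-tubulin 1:400, p53 1:200, cyclin D1 1:200; β-actin 1:400 served as loading reference. Detection by ECL.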
A general note: Immunoblotting shows a protein as a band on a membrane.

Experiment [10] relates to MCF7. The experiment is described as follows: Cell cycle arrest in human MCF7 cells assessed as accumulation at G1 phase at 10 uM after 24 hrs using propidium iodide staining by flow cytometry. The gist of the method: as §3
The subject of experiment [11] is HepG2. In words: Downregulation of beta-tubulin expression in human HepG2 cells at >30 uM after 24 hrs by Western blot analysis. The gist of the method:
as §5

The test system of experiment [12] is HepG2. The experiment is described as follows: Downregulation of cyclin D1 expression in human HepG2 cells after 24 hrs by Western blot analysis. The gist of the method:
as §5

Experiment [13] deals with HepG2. In words: Cell cycle arrest in human HepG2 cells assessed as accumulation at G1 phase at 10 uM after 24 hrs using propidium iodide staining by flow cytometry. The gist of the method: as §3
The subject of experiment [14] is MCF7. The experiment is described as follows: Upregulation of p53 protein expression in human MCF7 cells after 24 hrs by Western blot analysis. The gist of the method: as §5
Experiment [15] has as its system MCF7. The experiment is described as follows: Cytotoxicity against human MCF7 cells after 96 hrs by MTT assay. To be noted: MCF7, 96 h. The gist of the method: as §4
Experiment [16] concerns MCF7. In words: Induction of apoptosis in human MCF7 cells assessed as nuclear fragmentation at 30 uM after 24 hrs using DAPI staining by immunofluorescence method. The gist of the method:
as §1

The subject of experiment [17] is MCF7. The experiment is described as follows: Downregulation of beta-tubulin expression in human MCF7 cells at >30 uM after 24 hrs by Western blot analysis. The gist of the method: as §5
Experiment [18] relates to MCF7. In words: Downregulation of cyclin D1 expression in human MCF7 cells after 24 hrs by Western blot analysis. The gist of the method:
as §5

Experiment [19] has as its system HeLa. In words: Cell cycle arrest in human HeLa cells assessed as accumulation at G2/M phase at 10 uM after 24 hrs using propidium iodide staining by flow cytometry. The method, boiled down: as §3
Experiment [20] deals with MCF7. The experiment is described as follows: Antimitotic activity in human MCF7 cells assessed as effect on beta-tubulin distribution at 10 uM after 24 hrs by immunofluorescence staining. The gist of the method: as §2
Experiment [21] deals with HepG2. In words: Cytotoxicity against human HepG2 cells after 96 hrs by MTT assay. To be noted: HepG2, 96 h. The gist of the method: as §4
The subject of experiment [22] is HepG2. In words: Cytotoxicity against human HepG2 cells up to 20 uM after 96 hrs by MTT assay.
The subject of experiment [23] is MCF7. The experiment is described as follows: Cytotoxicity against human MCF7 cells up to 20 uM after 96 hrs by MTT assay.
Experiment [24] relates to MCF7. In words: Induction of apoptosis in human MCF7 cells assessed as upregulation of Bax mRNA level after 24 hrs by RT-PCR analysis.
The subject of experiment [25] is HepG2. The experiment is described as follows: Induction of apoptosis in human HepG2 cells assessed as upregulation of Bax mRNA level after 24 hrs by RT-PCR analysis.
Experiment [26] deals with HepG2. The experiment is described as follows: Induction of apoptosis in human HepG2 cells assessed as increase of ratio of Bax to Bcl-xL mRNA level at 20 to 40 uM after 24 hrs by RT-PCR analysis.
The subject of experiment [27] is MCF7. In words: Induction of apoptosis in human MCF7 cells assessed as down-regulation of Bcl-xL mRNA level after 24 hrs by RT-PCR analysis.
For experiment [28], the system named is MCF7. In words: Induction of apoptosis in human MCF7 cells assessed as increase of ratio of Bax to Bcl-xL mRNA level at 30 to 40 uM after 24 hrs by RT-PCR analysis.
The subject of experiment [29] is HepG2. The experiment is described as follows: Induction of apoptosis in human HepG2 cells assessed as effect on Bcl-xL mRNA level after 24 hrs by RT-PCR analysis.

On to `COc1ccc(/C=C/c2cc(OC)c(OC)c(OC)c2)cc1`, for which the result with MCF7 [1] and with MCF7 [20] was inactive. In addition, the outcome in the experiment on MCF7 [2], in the experiment on MCF7 [3], in the experiment with MCF7 [4], with HepG2 [5], in the experiment on MCF7 [6] and with HeLa [7] was Active. The outcome in the experiment with HepG2 [8], with MCF7 [10], in the experiment with HepG2 [11], with HepG2 [13], with MCF7 [16] and with MCF7 [17] was Active. In addition, the result in the experiment on HeLa [19] was Active. In addition, the Activity result with HepG2 [9], with HepG2 [12], in the experiment on MCF7 [14] and in the experiment on MCF7 [18] was “Dose-dependent effect” in each case. In addition, the IC50 in the experiment on MCF7 [15] and in the experiment with HepG2 [21] was 300 nM each time.

`COc1ccc(/C=C/c2cc(OC)c(O)c(OC)c2)cc1`: the result in the experiment on HepG2 [22] and with MCF7 [23] was inactive.

Consider `COc1cc(/C=C/c2ccc(O)cc2)cc(OC)c1OC`, for which the outcome with HepG2 [22] and in the experiment on MCF7 [23] was inactive.

With `COc1ccc(/C=C/c2cc(OC)c(OC)c(OC)c2)cc1O`, the outcome in the experiment on MCF7 [1], in the experiment with MCF7 [20] and with HepG2 [29] was inactive. The result in the experiment with MCF7 [2], in the experiment on MCF7 [3], in the experiment on MCF7 [4], in the experiment with HepG2 [5], in the experiment with HepG2 [22] and in the experiment with MCF7 [6] was Active. The result in the experiment with HeLa [7], in the experiment on HepG2 [8], in the experiment on MCF7 [23], in the experiment on MCF7 [10], in the experiment with HepG2 [11] and in the experiment with HepG2 [13] was Active. The result with HepG2 [26], with MCF7 [27], in the experiment with MCF7 [28], in the experiment on MCF7 [16], with MCF7 [17] and in the experiment on HeLa [19] was Active. Moreover, the Activity result with MCF7 [24], in the experiment with HepG2 [25], with HepG2 [9], in the experiment with HepG2 [12], in the experiment on MCF7 [14] and in the experiment on MCF7 [18] was “Dose-dependent effect” each time.

On to `COc1ccc(/C=C/c2cc(O)c(OC)c(OC)c2)cc1`, for which the outcome in the experiment on HepG2 [22] and with MCF7 [23] was inactive.

One may read the IC50 as the concentration needed to halve the response being measured. Low readings indicate greater potency, high ones weaker potency.
